Data set [1] can be described thus: folding enthalpy; higher = less favourable; fluorescence melt of hairpins on a sequencing array, two-state fit. The following applies: sodium 0.088 M. An outline of the steps:
(§1)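 Bootstrapped two-state fits yielded melting temperature and folding enthalpy for library hairpins. Cy3 fluorescence, with annealed Cy3 and quencher oligos, was imaged on a sequenced MiSeq flow cell in 50 mM Na-HEPES pH 8.0, 25 mM NaCl in 2.5 °C steps up to 60 °C, and normalised to pre-quench Cy3 and to control constructs. Four replicates were combined by inverse variance, and fitted temperatures were raised by 9.35 °C to match UV melts.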

Data set [2] in a line: melting temperature; fluorescence melt of hairpins on a sequencing array, two-state fit, raised by 9.35 °C to match UV melts. The following applies: sodium 0.088 M. The gist of the method: as §1

Take GGCCCCGAAAGGGTCGCC ((((((....)))..))): the folding enthalpy in data set [1] was -16.1 kcal/mol. The Tm in data set [2] came out at 55.5 °C.

As to GTGTCAGGAAACTGACAC (((((((....))))))), the folding enthalpy in data set [1] was -37 kcal/mol. Further, in data set [2], the Tm turned out to be 66.4 °C.

GTTCCGGAAACGGAAC ((((((....)))))): the folding enthalpy in data set [1] is -32.4 kcal/mol. Also, in data set [2], the Tm came to 66.3 °C.

As for GGCCACGAAAGTGTTGCC ((((((....)))..))), the folding enthalpy in data set [1] is -16.7 kcal/mol. Also, the Tm in data set [2] is 49.9 °C.

On to GCTGGCGAAAGCCGTAGC ((((((....)))..))), for which, in data set [1], the folding enthalpy is -13.9 kcal/mol. In data set [2], the Tm came to 58.9 °C.

As to GCCCGAGGAAACCCAGGC (((.(.(....).).))), in data set [1], the folding enthalpy was -16.5 kcal/mol. Also, in data set [2], the Tm stood at 28.1 °C.

With GCCTTAGGAAACTAAGGC (((((((....))))))), in data set [1], the folding enthalpy is -37 kcal/mol. For the same sequence, the Tm in data set [2] came out at 60.3 °C.

In the case of GGTCATCGAAAGATTACC (((.(((....))).))), in data set [1], the folding enthalpy is -34.3 kcal/mol. The Tm in data set [2] is 42.6 °C.

On to GGCAATGCGAAAGCAGCC (((..(((....)))))), for which the folding enthalpy in data set [1] was -17.7 kcal/mol. Moreover, the Tm in data set [2] came to 57.6 °C.

For GGAGTAGGAAACTACTCC (((((((....))))))), the folding enthalpy in data set [1] is -46.4 kcal/mol. In data set [2], the Tm turned out to be 59 °C.

Consider GTCCGCTCGAAAGAGGAC (((..(((....)))))), for which the folding enthalpy in data set [1] is -29 kcal/mol. The Tm in data set [2] was found to be 47.4 °C.

For the sequence GCCATTGGAAACAATAGC ((.((((....)))).)), the folding enthalpy in data set [1] is -13.7 kcal/mol. Besides, in data set [2], the Tm turned out to be 33.1 °C.

For the sequence GGCTGTTCGAAAGAAGCC (((..(((....)))))), the folding enthalpy in data set [1] was -20.9 kcal/mol. The Tm in data set [2] is 38.2 °C.

Take GCCTTGCGAAAGCTAAGC ((.(.((....)).).)): in data set [1], the folding enthalpy is -9.38 kcal/mol. Further, the Tm in data set [2] amounted to 45.8 °C.

For the sequence GACGAGACGAAAGTCGTC (((..(((....)))))), the folding enthalpy in data set [1] is -13.8 kcal/mol. The Tm in data set [2] is 49 °C.

For the sequence GGACAAGCGAAAGCTTCC (((..(((....)))))), the folding enthalpy in data set [1] was -12.3 kcal/mol. Moreover, the Tm in data set [2] worked out at 29.2 °C.

For GTTTAGGGAAACCTAAGC (.(((((....))))).), in data set [1], the folding enthalpy is -21.8 kcal/mol. Further, the Tm in data set [2] is 33.8 °C.

As for GATCCTGTAAGGATC ((((((...)))))), the folding enthalpy in data set [1] is -37 kcal/mol. Besides, in data set [2], the Tm is 62 °C.

On to GCGTTCGAAAGAAATCGC ((((((....)))..))), for which the folding enthalpy in data set [1] is -25 kcal/mol. In addition, the Tm in data set [2] came to 35.2 °C.

Turning to GATCCTAATAAGGATC ((((((....)))))), the folding enthalpy in data set [1] was -40.1 kcal/mol. For the same sequence, in data set [2], the Tm came out at 50.8 °C.

GAGTGGAAACACTC (((((....))))): in data set [1], the folding enthalpy is -29.6 kcal/mol. The Tm in data set [2] was determined as 51 °C.

On to GCTCTAGGAAACCAGAGC (((((.(....).))))), for which the folding enthalpy in data set [1] is -31.4 kcal/mol. For the same sequence, the Tm in data set [2] came to 44 °C.

Consider GCCGTCGAAAGACTCGGC ((((((....)))..))), for which, in data set [1], the folding enthalpy was -23.8 kcal/mol. Also, in data set [2], the Tm amounted to 48.8 °C.

GTCGGCGAAAGCCTGAC ((((((....))).))): the folding enthalpy in data set [1] is -15.6 kcal/mol. The Tm in data set [2] came to 56.9 °C.

Regarding GGATACGGAAACGTGTCC (((.(((....))).))), in data set [1], the folding enthalpy was -46.1 kcal/mol. Also, in data set [2], the Tm came to 52.7 °C.

As to CGGCCGGAAACGGGGCCG ((((((....)))..))), the folding enthalpy in data set [1] was -39.4 kcal/mol. In addition, the Tm in data set [2] worked out at 59.1 °C.

GAGCTAGGAAACCAGCTC (((((.(....).))))): the folding enthalpy in data set [1] is -39.1 kcal/mol. The Tm in data set [2] stood at 46.3 °C.

Regarding GATCATTCGAATGATC ((((((....)))))), the folding enthalpy in data set [1] is -46.8 kcal/mol. Moreover, the Tm in data set [2] stood at 50.5 °C.

Consider GATAATGGAAACGTTATC (((((.(....).))))), for which the folding enthalpy in data set [1] is -29.4 kcal/mol. For the same sequence, the Tm in data set [2] stood at 34.6 °C.

For GATCAGTCTACTGATC ((((((....)))))), the folding enthalpy in data set [1] is -49.8 kcal/mol. Besides, in data set [2], the Tm is 54.2 °C.

(Values after the array DNA melting data of Ke et al. (doi:10.1101/2024.01.08.574731).)
